# Source: PubChem (Sanford-Burnham Center for Chemical Genomics)
# CCR6 antagonist – CCR6 (human) receptor antagonism | P51684 | inhibition, % at 20 µM | AID 493098 | CHO-K1 CCR6 PathHunter beta-arrestin, luminescence, CCL20-stimulated | hit rate 0.49% among 340,000;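 active means compounds whose inhibition of the agonist-driven luminescence signal at 20 µM reaches about 50%, limit read from the data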;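 further: cells stimulated with CCL20 at 14 nM final; plate controls were DMSO with CCL20 for no effect and DMSO without agonist for full effect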
# A3G deaminase – APOBEC3G (human) deaminase inhibition. Q9HC16. recombinant A3G, ssDNA deamination FAM/TAMRA fluorescence. inhibition, % at 20 µM. hit rate 0.28% among 330,000. AID 493012;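 active means inhibition of at least 40% at 20 µM, with no more than 30% in the related APOBEC3A deaminase screen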;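 further: plate controls were DMSO wells with A3G for no effect and wells lacking A3G enzyme for full effect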
# CXCR6 inh – CXCR6 (human) receptor inhibition | O00574 | CHO-K1 PathHunter CXCR6 beta-arrestin, luminescence | inhibition, % at 20 µM | hit rate 0.36% among 360,000; in the data active means inhibition above about 34%, passing the limit was not always enough;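 further: antagonist mode with CXCL16 agonist at 10 nM final; 0% = 10 nM CXCL16 with DMSO and 100% = unstimulated wells without agonist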
# Target sequence (O00574 whole entry, looked up): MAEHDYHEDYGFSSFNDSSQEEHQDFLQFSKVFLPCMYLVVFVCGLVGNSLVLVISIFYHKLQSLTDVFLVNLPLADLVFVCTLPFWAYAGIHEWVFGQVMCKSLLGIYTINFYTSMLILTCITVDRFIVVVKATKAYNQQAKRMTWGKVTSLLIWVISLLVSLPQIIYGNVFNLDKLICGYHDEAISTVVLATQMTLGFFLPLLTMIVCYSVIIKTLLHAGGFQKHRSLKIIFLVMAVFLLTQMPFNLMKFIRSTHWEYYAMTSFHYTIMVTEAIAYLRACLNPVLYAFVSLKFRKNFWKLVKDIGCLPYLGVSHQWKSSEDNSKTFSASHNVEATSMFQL
# APJ antag – APJ receptor antagonism; P35414; CHO-K1 APJ beta-arrestin complementation, luminescence; inhibition, % at 20 µM; hit rate 0.32% among 330,000;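 active means inhibition above about 40% at 20 µM, limit read from the data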;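 further: cells challenged with 10 nM apelin-13 agonist together with compound; plate controls were apelin-13 plus DMSO wells for no effect and DMSO wells lacking apelin-13 for full effect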
# Target sequence (P35414 whole entry, looked up): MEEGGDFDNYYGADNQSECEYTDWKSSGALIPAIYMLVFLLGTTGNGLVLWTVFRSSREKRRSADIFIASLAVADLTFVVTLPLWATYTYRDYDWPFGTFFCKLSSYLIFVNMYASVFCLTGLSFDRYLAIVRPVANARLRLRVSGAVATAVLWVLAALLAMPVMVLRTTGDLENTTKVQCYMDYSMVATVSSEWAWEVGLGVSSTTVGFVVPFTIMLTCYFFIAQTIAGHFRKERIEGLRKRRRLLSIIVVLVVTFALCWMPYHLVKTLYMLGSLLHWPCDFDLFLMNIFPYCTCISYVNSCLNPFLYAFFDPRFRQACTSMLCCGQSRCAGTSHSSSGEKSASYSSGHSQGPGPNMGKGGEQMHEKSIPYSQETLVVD
# A3A deaminase – inhibitors of human APOBEC3A DNA deaminase; P31941; recombinant A3A, FAM/TAMRA ssDNA deamination fluorescence; inhibition, % at 20 µM; hit rate 0.41% among 330,000;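 active means at least 40% inhibition at 20 µM here, with at most 30% in a related deaminase screen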;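 further: plate controls were A3A with DMSO for no effect and wells lacking A3A enzyme for full effect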
# APJ ag – activates the human apelin receptor APJ. P35414. hit rate 0.11% among 330,000. CHO-K1 APJ PathHunter beta-arrestin, luminescence; 0% DMSO wells, 100% apelin. AID 2520. activation, % at 20 µM;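 active means activation more than six SD over the plate average, tested at 20 µM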;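 further: 0% = DMSO alone and 100% = apelin-13 at 10 nM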
#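 Incubation: overnight seeding, 90 min compound at 25 °C, 1 h detection; test system: PathHunter CHO-K1 APJ (AGTRL-1) beta-arrestin reporter cells; amount: 1000 cells/well; doses: one dose, 20 µM compound, 1% DMSO; measured by: beta-gal luminescence; measure: agonist-driven arrestin binding to APJ; benchmarks: negative DMSO alone, positive Apelin-13 at 10 nM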
# APOBEC3G confirm – APOBEC3G (human) deaminase inhibition, confirmed; hit rate 72% among 890; shares compounds with A3G deaminase; AID 493152; recombinant A3G ssDNA deaminase, UDG/FAM-TAMRA fluorescence; inhibition, % at 20 µM;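 active means inhibition reaching a set limit in any replicate at 20 µM, the limit being 80% of the first screen's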
# UDG ctr A3G – inhibits E. coli UDG, flagging false APOBEC3G inhibitors; shares compounds with A3G deaminase; UDG counterscreen, FAM/TAMRA oligo fluorescence; inhibition, % at 20 µM; 710 tested, under 10 active;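 active means compounds giving 40% or more inhibition at 20 µM in any one of the three replicates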;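 further: plate controls were DMSO wells with UDG and oligo for no effect and DMSO wells lacking both for full effect; inhibitors lower the FAM signal released by uracil excision and alkaline cleavage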
# An asterisk follows results filed as active; . = no result given. This is a sample that favours compounds with a hit; in the whole collection about 1.4% have one here.
SMILES,CCR6 antagonist,A3G deaminase,CXCR6 inh,APJ antag,A3A deaminase,APJ ag,APOBEC3G confirm,UDG ctr A3G
CCCN(C(=O)c1ccco1)c1nnc(-c2cccc(C)c2)s1,15.9,64.8*,11.7,2.1,1.3,-3.3,0.1,.
O=c1c2c3c(sc2n2c(=S)[nH]nc2n1-c1ccccc1)CCC3,13.6,53.1*,-0.6,16.5,-11.4,-3.6,83.9*,-5.8
Cc1noc(C)c1S(=O)(=O)Nc1ccc2c(c1)C(=O)N([C@H](C)CO)C[C@@H](C)[C@@H](CN(C)Cc1ccc3c(c1)OCO3)O2,4.4,-5.2,-1.6,-2.6,-1.4,-5.2,.,.
COc1ccc(NC(=O)CN(C)C(=O)c2cccc(S(=O)(=O)Nc3ccc(OC)cc3)c2)cc1,6.1,49.2*,6.7,0.5,-2.2,-4.7,-12.9,-0.6
Cn1c(=O)c(N=O)c(N)n(Cc2ccccc2)c1=S,20.5,-7.9,0.8,11.9,-2.1,-7.1,.,.
CCn1c(=O)c2c3c(sc2n2c(=S)[nH]nc12)CCC3,9.1,59.1*,-15.9,15.2,-9.1,-3.3,88.0*,-1.5
O=C(Nc1cccc([N+](=O)[O-])c1)c1cc2ccccc2cc1O,26.1,-3.8,2.7,-15.8,-1.8,7.3,.,.
CC(=O)CSc1nc2ccc(Nc3nc(N4CCOCC4)nc(N4CCOCC4)n3)cc2s1,-0.8,-5.1,-0.9,-11.5,-5.2,0.0,.,.
Cc1ccc(NC(=O)Cn2sc3nc(C)cc(C)c3c2=O)c(Cl)c1,12.4,72.1*,7.8,-14.5,-8.2,-0.1,91.9*,-1.2
Cn1c(=O)n(C)c2cc(S(=O)(=O)NCC(=O)O)ccc21,7.2,-5.2,-0.2,8.7,-2.5,0.9,.,.
COc1cc(-c2n[nH]c(=S)n2-c2ccc(C)cc2)cc(OC)c1OC,7.6,43.0*,-14.9,14.8,-5.2,-1.9,68.0*,-4.3
COc1ccc(/C=C/C(=O)NNc2c(F)c(F)cc(F)c2F)cc1OC,-14.8,59.9*,5.1,-14.8,-0.1,-1.7,3.6,-3.5
N#C/C(=C\c1ccc(O)c(O)c1)C(=O)N1CCCC1,19.0,2.0,19.9,21.7,0.3,-1.3,.,.
O=C1C(Cl)=C(NC(=O)c2ccccc2)C(=O)C(Cl)=C1NC(=O)c1ccccc1,.,85.6*,88.4*,-37.0,2.0,1.4,91.4*,.
COCC(=O)Oc1c(S(=O)(=O)c2ccccc2)c(C)nn1C(C)(C)C,-4.2,92.9*,2.2,-29.7,0.8,-1.3,-0.3,.
COCCN(C(=O)COC(=O)Cc1ccc(Cl)cc1Cl)c1c(N)n(Cc2ccccc2)c(=O)[nH]c1=O,2.8,43.2*,7.6,9.9,7.2,-4.1,-2.3,.
Cc1cc(C(=O)O)ccc1-n1c(C)cc(C=C2C(=O)c3ccccc3C2=O)c1C,14.7,51.1*,-2.9,9.6,7.7,-1.4,11.0,.
O=[N+]([O-])c1cccc(/C=N/n2c(COc3ccccc3)n[nH]c2=S)c1,21.8,59.2*,2.4,11.3,0.2,-2.7,73.2*,-2.6
S=c1[nH]nc(-c2ccccn2)n1/N=C/c1ccccc1,3.6,46.2*,-2.1,-13.7,-3.5,-2.6,77.5*,-1.2
C=CCSc1nnc(CC(OC)OC)n1-c1ccccc1,4.4,-5.4,6.0,12.2,-1.5,-4.5,.,.
Cc1cc(-c2csc(N)n2)c(C)n1CCC(C)C,24.5,40.3*,13.4,-22.0,6.5,1.5,12.7,.
Cc1ccc(-c2n[nH]c(=S)n2/N=C\c2ccco2)cc1,4.8,42.4*,17.7,6.5,-3.4,-1.7,75.6*,5.6
Cc1cc(=O)n2nc(-c3ccccc3)sc2c1C#N,-4.7,55.3*,-5.3,9.8,-3.1,-3.8,68.9*,2.7
O=C(O)/C(=C\c1ccc(Cl)c([N+](=O)[O-])c1)c1ccc(S(=O)(=O)N2CCCCC2)s1,8.0,0.3,-3.3,-18.1,3.8,-1.5,.,.
S=c1[nH]nc(-c2ccccn2)n1/N=C/c1ccc(Cl)cc1,0.9,49.7*,9.4,18.9,-5.5,-1.7,82.1*,-4.1
SMILES,CCR6 antagonist,A3G deaminase,CXCR6 inh,APJ antag,A3A deaminase,APJ ag,APOBEC3G confirm,UDG ctr A3G
O=C(Nc1nc2ccc([N+](=O)[O-])cc2s1)c1ccco1,.,6.5,.,33.2,7.7,-0.8,.,.
Clc1nnc(N/N=C/c2ccccc2)c2ccccc12,-0.5,-0.6,-1.2,-6.7,0.9,-3.1,.,.
CC(/C=N/n1c(-c2ccco2)n[nH]c1=S)=C\c1ccccc1,16.7,11.7,13.0,-2.2,-0.3,-3.0,.,.
CC(=O)NCC1CCN(C(=O)C2CCC(=O)N(CCc3cccc(F)c3)C2)CC1 (stereo unspecified),-6.5,-7.8,5.1,-15.6,-1.4,-1.3,.,.
O=C(Nc1ccc(Br)cc1)C1CCN(c2cnccn2)CC1,13.8,-2.0,1.4,0.0,0.5,-2.8,.,.
CC(=O)N1c2ccccc2[C@@H](C)[C@@H]1C,-3.5,1.5,-2.4,0.4,2.2,-1.3,.,.
CC(C)Cn1c(-c2ccc(F)cc2)n[nH]c1=S,-6.4,40.8*,-12.9,12.0,-6.9,-1.1,81.7*,-6.4
Cc1cc(C)c2c(=O)n(CC(=O)Nc3cccc(F)c3)sc2n1,29.7,76.5*,9.6,-33.0,4.9,-0.9,84.1*,0.7
COc1cc(C(=S)N2CCN(C(c3ccccc3)c3ccccc3)CC2)cc(OC)c1O,15.9,42.5*,17.5,-1.2,-5.4,0.2,18.5,1.6
Cn1cccc1/C=N/n1c(-c2ccccc2)n[nH]c1=S,21.6,43.2*,2.5,2.0,-3.0,-4.2,80.9*,-2.8
COc1cc(OC)cc(-c2c(-c3ccc(F)cc3)c3cc(-c4cnc(OC)nc4)ccc3n2C)c1,13.3,-4.1,1.7,13.7,-5.3,0.7,.,.
Cc1cc(-c2n[nH]c(=S)n2/N=C/c2ccc(C)s2)n[nH]1,11.6,54.9*,8.5,-6.6,5.2,-1.6,72.2*,-3.2
CC(/C=N/n1c(-c2cc(C)[nH]n2)n[nH]c1=S)=C\c1ccco1,2.0,60.8*,-14.6,-0.9,5.5,-4.1,72.8*,2.5
COc1ccc(S(=O)(=O)Nc2nnc(C(C)(C)C)s2)cc1,-1.2,49.8*,0.3,25.2,5.5,-0.2,20.4*,1.7
CCOC(=O)c1sc(N)c(C(=O)Nc2ccccc2OC)c1C,11.9,51.1*,5.8,9.7,-0.6,-4.8,67.3*,-3.1
COc1ccc(C(=O)Nc2nc(-c3ccc([N+](=O)[O-])cc3)c(-c3ccccc3)s2)cc1,42.9,-4.5,35.2,12.7,-4.5,-5.9,.,.
COc1ccccc1-n1c(-c2ccccc2)n[nH]c1=S,-8.7,67.7*,0.8,-0.6,2.9,-4.3,57.8*,-4.2
CCCCC(=O)Nc1sc(C(=O)N(CC)CC)c(C)c1C(=O)OC,5.0,68.0*,-2.3,20.2,1.9,-11.5,67.6*,1.8
Cc1cccc(C(C)C)c1NC(=O)C(C)OC(=O)Cn1cnc2c1c(=O)n(C)c(=O)n2C (stereo unspecified),-1.0,-4.8,0.8,26.0,1.0,-5.1,.,.
